“And” between values parts separate entries of the source, which are not always exact repeats. Identical values can stand only once.
How the values were obtained:
[1] = biological target: T1, Alpha-1D adrenergic receptor (Homo sapiens, UniProt P25100); test: In vitro binding affinity against Alpha-1D adrenergic receptor of cloned human receptor.
T1 sequence (P25100 whole entry): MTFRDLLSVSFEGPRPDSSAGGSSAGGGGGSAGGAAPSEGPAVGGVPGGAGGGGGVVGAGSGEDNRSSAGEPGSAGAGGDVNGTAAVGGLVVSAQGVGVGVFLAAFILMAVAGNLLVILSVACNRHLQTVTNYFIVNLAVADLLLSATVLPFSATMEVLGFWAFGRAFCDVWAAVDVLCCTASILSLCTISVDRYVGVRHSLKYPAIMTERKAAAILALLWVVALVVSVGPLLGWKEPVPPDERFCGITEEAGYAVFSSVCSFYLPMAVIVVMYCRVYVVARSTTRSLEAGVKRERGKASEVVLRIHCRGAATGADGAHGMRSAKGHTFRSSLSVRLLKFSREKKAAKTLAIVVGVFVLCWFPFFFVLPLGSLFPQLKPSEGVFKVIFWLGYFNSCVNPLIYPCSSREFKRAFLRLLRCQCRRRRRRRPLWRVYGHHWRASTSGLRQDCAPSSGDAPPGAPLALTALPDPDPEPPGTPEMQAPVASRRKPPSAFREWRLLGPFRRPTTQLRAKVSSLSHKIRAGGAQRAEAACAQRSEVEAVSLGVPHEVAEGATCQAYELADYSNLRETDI

[2] = biological target: T2, Alpha-1B adrenergic receptor (Homo sapiens, UniProt P35368); test: In vitro binding affinity against Alpha-1B adrenergic receptor of cloned human receptor.
T2 sequence (P35368 whole entry): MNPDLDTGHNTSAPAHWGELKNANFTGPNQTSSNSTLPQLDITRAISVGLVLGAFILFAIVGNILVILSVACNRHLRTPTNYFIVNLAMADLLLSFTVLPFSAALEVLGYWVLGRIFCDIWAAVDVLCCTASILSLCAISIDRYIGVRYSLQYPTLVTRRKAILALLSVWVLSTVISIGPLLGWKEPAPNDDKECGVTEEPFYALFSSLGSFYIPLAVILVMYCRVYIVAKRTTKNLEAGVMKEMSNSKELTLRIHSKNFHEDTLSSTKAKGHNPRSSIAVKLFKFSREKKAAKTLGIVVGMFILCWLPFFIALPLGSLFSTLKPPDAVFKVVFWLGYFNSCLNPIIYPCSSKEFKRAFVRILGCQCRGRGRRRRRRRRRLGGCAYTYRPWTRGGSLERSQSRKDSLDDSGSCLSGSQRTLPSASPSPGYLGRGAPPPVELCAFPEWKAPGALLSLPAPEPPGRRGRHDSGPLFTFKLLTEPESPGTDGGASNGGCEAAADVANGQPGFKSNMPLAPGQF

[3] = biological target: T3, Alpha-1A adrenergic receptor (Homo sapiens, UniProt P35348); test: In vitro binding affinity against Alpha-1A adrenergic receptor of cloned human receptor.
T3 sequence (P35348 whole entry): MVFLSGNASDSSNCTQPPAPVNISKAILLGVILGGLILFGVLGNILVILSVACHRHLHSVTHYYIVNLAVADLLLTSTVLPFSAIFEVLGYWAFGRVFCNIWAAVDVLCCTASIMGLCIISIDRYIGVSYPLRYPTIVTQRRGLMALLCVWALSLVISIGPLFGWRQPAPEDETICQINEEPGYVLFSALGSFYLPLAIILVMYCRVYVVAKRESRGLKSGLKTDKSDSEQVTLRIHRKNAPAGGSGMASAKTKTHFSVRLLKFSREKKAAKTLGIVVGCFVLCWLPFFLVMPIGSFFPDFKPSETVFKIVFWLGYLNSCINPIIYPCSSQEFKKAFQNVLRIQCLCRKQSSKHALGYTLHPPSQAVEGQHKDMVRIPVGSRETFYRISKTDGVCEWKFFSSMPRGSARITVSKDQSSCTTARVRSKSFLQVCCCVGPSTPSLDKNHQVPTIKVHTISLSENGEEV

[4] = biological target: T4, Alpha-1A adrenergic receptor (Rattus norvegicus, UniProt P43140); test: In vitro binding affinity against Alpha-1A adrenergic receptor in isolated prostate tissue of rat; type: tissue-based, Prostate gland
T4 sequence (P43140 whole entry): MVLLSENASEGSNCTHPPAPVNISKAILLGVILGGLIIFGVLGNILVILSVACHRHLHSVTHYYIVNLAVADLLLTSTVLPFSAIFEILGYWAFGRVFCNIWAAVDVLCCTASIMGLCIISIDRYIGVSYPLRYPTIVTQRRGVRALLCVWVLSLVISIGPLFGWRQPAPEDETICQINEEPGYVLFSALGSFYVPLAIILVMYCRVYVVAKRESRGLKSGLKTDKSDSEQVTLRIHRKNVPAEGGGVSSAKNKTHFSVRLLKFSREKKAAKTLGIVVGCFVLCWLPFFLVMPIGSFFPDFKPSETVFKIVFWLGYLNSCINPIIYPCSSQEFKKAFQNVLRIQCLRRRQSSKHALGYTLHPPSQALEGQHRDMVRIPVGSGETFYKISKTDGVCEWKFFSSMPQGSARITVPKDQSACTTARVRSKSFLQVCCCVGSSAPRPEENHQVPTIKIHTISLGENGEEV

Canis familiaris = organism: Canis familiaris; test: Antagonism against phenylephrine induced contractions in isolated prostate tissue of dog; type: functional, Canis lupus familiaris, Prostate gland
Outline: (§1)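 Isolated prostate strips (rat or dog) contracted with phenylephrine as agonist. Antagonist potency is expressed as Kb, derived from the shift in the agonist response by a previously published method.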

Rattus norvegicus = organism: Rattus norvegicus; test: Antagonism against phenylephrine induced contractions in isolated prostate tissue of rat; type: functional, Prostate gland
Outline: as §1

Homo sapiens = organism: Homo sapiens; test: Antagonism against phenylephrine induced contractions in isolated prostate tissue of human; type: functional; settings: Prostate gland

SMILES	Ki [1]	Ki [2]	Ki [3]	Ki [4] [nM]	Kb (Canis familiaris) [nM]	Kb (Rattus norvegicus) [nM]	Kb (Homo sapiens) [nM]
COC(=O)C1=C(C)NC(=O)N(C(=O)NCCCN2CCC(C(=O)OC)(c3ccccc3)CC2)C1c1ccc2nonc2c1 (centres undefined)	93 nM	27 nM	0.1 nM	–	–	–	–
CCC1=C(C(N)=O)C(c2ccc(F)cc2F)N(C(=O)NCCCN2CCC(C(=O)OC)(c3ccccc3)CC2)C(=O)N1 (centres undefined)	440 nM	340 nM	–	–	–	–	–
CCOC(=O)C1=C(C)NC(=O)N(C(=O)NCCCN2CCC(C(=O)OC)(c3ccccc3)CC2)C1c1ccc([N+](=O)[O-])cc1 (centres undefined)	91 nM	15 nM	0.3 nM	–	–	–	–
COC(=O)C1=C(C)NC(=O)N(C(=O)NCCCN2CCC(C(=O)OC)(c3ccccc3)CC2)C1c1ccc(C)cc1 (centres undefined)	220 nM	77 nM	8 nM	–	–	–	–
CCC1=C(C(=O)OC)C(c2ccc([N+](=O)[O-])cc2)N(C(=O)NCCCN2CCC(C(=O)OC)(c3ccccc3)CC2)C(=O)N1 (centres undefined)	87 nM	37 nM	0.8 nM	–	–	–	–
COC(=O)C1=C(C)NC(=O)N(C(=O)NCCCN2CCC(C(=O)OC)(c3ccccc3)CC2)C1c1ccc(F)cc1 (centres undefined)	180 nM	78 nM	1.2 nM	–	–	–	–
COC(=O)C1=C(C)NC(=O)N(C(=O)NCCCN2CCC(c3ccccc3)(c3ccccc3)CC2)C1c1ccc([N+](=O)[O-])cc1 (centres undefined)	120 nM	27 nM	5 nM	–	–	–	–
CCC1=C(C(N)=O)C(c2ccc([N+](=O)[O-])cc2)N(C(=O)NCCCN2CCC(C(=O)OC)(c3ccccc3)CC2)C(=O)N1 (centres undefined)	–	–	–	0.58	0.85	2	0.04
COC(=O)C1=C(C)NC(=O)N(C(=O)NCCCN2CCC(C(=O)OC)(c3ccccc3)CC2)C1c1ccc(Cl)cc1 (centres undefined)	170 nM	48 nM	4.5 nM	–	–	–	–
COC(=O)C1(c2ccccc2)CCN(CCCNC(=O)N2C(=O)NC(C)=C(C(=O)O)C2c2ccc([N+](=O)[O-])cc2)CC1 (centres undefined)	2600 nM	1600 nM	10 nM	–	–	–	–
COC(=O)C1=C(C)NC(=O)N(C(=O)NCCCN2CCC(C(=O)OC)(c3ccccc3)CC2)C1c1cccc(C)c1 (centres undefined)	320 nM	110 nM	1.8 nM	–	–	–	–
COC(=O)C1=C(C)NC(=O)N(C(=O)NCCCN2CCC(C(=O)OC)(c3ccccc3)CC2)C1c1cccc(F)c1 (centres undefined)	150 nM	67 nM	1.5 nM	–	–	–	–
COC(=O)C1=C(C)NC(=O)N(C(=O)NCCCN2CCC(C(=O)OC)(c3ccccc3)CC2)C1c1ccc([N+](=O)[O-])cc1 (centres undefined)	180 nM and 100 nM and 80 nM	81 nM and 28 nM and 19 nM	0.4 nM and 0.5 nM and 2.1 nM	–	–	–	–
COC(=O)C1=C(C)NC(=O)N(C(=O)NCCCN2CCC(C(=O)OC)(c3ccccc3)CC2)C1c1ccc(F)cc1F (centres undefined)	180 nM	88 nM	0.2 nM	–	–	–	–
CCC1=C(C(=O)NC)C(c2ccc([N+](=O)[O-])cc2)N(C(=O)NCCCN2CCC(C(=O)OC)(c3ccccc3)CC2)C(=O)N1 (centres undefined)	398 nM	139 nM	1.2 nM	–	–	–	–
CNC(=O)C1=C(C)NC(=O)N(C(=O)NCCCN2CCC(C(=O)OC)(c3ccccc3)CC2)C1c1ccc([N+](=O)[O-])cc1 (centres undefined)	270 nM	100 nM	2.1 nM	–	–	–	–
COC(=O)C1(c2ccccc2)CCN(CCCNC(=O)N2C(=O)NC(C)=C(C(N)=O)C2c2ccc([N+](=O)[O-])cc2)CC1 (centres undefined)	140 nM	100 nM	0.7 nM	–	–	–	–
COC(=O)C1=C(C)NC(=O)N(C(=O)NCCCN2CCC(C(=O)OC)(c3ccccc3)CC2)C1c1cccc(Cl)c1 (centres undefined)	180 nM	50 nM	1.1 nM	–	–	–	–
